pEC50: −log10 of the molar value.

This note sets out measurements from ChEMBL document CHEMBL2021796, “Synthesis and biological evaluation of a series of thieno-expanded tricyclic purine 2'-deoxy nucleoside analogues” (Bioorg Med Chem, 2012).

This assay concerns Vaccinia virus. In words: Antiviral activity against Vaccinia virus infected in HEL cells assessed as inhibition of virus-induced cytopathogenicity. It counts as functional, organism-based. To be noted: Orthopoxvirus vaccinia. The method in brief:
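Confluent HEL, Vero or HeLa monolayers were infected with 100 CCID50 of virus while exposed to fivefold serial dilutions of compound. Virus-induced cytopathicity was scored when it reached completion in untreated infected controls. The EC50 is the concentration that inhibits cytopathicity by 50%.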
Background: Damage to the host cells serves as the signal in cytopathic effect assays.
Consider `Nc1nc2c(sc3ncn([C@H]4C[C@H](O)[C@@H](CO)O4)c32)c(=O)[nH]1`, for which the pEC50 was less than 4.00.

Turning to `Nc1ncnc2c1sc1ncn([C@H]3C[C@H](O)[C@@H](CO)O3)c12`, the pEC50 was less than 4.70. The result for `NC(=O)c1ncn([C@@H]2O[C@H](CO)[C@@H](O)[C@H]2O)n1` [RIBAVIRIN] reads less than 3.60.

A word on the pEC50: it is the negative decadic logarithm of the EC50, by convention in mol/L.
